Rows were chosen to be rich in hits. Some 3.5% of all compounds tested hit in one or more screens of this group.
MrgX1 PAM: allosterically activates human MrgX1 receptor signaling | Q96LB2 | MrgX1-HEK293, Fluo-4 calcium flux, FDSS; stronger effect = higher value | B-score at 10 µM | 310,000 compounds, 0.63% hits | AID 588675;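 active = plate-corrected calcium response at least 3 library SD above typical, normal starting fluorescence, not activating the receptor alone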;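 also: compound read alongside a low EC10 to EC30 dose of BAM8-22 agonist; peak minus trough fluorescence over baseline measured at the second addition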
Target sequence (Q96LB2 whole entry, looked up): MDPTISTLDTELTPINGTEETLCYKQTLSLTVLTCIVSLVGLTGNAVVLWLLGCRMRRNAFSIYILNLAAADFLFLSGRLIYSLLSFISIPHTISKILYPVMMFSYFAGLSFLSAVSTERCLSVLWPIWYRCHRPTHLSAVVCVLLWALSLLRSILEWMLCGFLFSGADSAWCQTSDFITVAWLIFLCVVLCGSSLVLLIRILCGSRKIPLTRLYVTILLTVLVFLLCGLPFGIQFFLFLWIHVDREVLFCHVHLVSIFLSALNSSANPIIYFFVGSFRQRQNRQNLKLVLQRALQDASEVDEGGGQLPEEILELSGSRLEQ
MrgX1 antagonist: human MrgX1 receptor antagonism, primary screen | Q96LB2 | MRGX1-HEK293 calcium flux, Fluo-4, BAM8-22 antagonism; stronger effect = lower value | B-score at 10 µM | 310,000 compounds, 1.3% hits;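 active = calcium-response B-score plate-corrected more than 3 library SD below zero, starting fluorescence within 5 deviations, no agonist response on first addition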;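 also: peak minus trough fluorescence over baseline after final BAM8-22 challenge near maximal dose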
RGS4 act: potentiators or activators of RGS4; HEK293 M3R/inducible RGS4, carbachol calcium flux Fluo4; stronger effect = lower value; 310,000 compounds, 0.92% hits; B-score at 10 µM;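 active = B-score of the integrated calcium signal more than 4 SD below the library mean, with starting fluorescence not abnormally high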;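 also: negative B-score means reduced calcium response which marks RGS4 activation or potentiation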
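Reagent: ECmax carbachol challenge; Test system: M3R-expressing HEK293 line, RGS4 induced by doxycycline; Schedule: overnight RGS4 induction, 30 min dye load 37 °C, 20 min compound RT; Detection: calcium dye Fluo4 fluorescence; Read-out: Agonist-evoked peak-minus-minimum fluorescence over baseline, integrated ratio, B score.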
RGS4 inh: inhibitors of human RGS4 | HEK293 M3R/RGS4 inducible, Fluo-4 calcium flux; stronger effect = higher value; triggered by carbachol at its EC20 | B-score at 10 µM | 310,000 compounds, 0.45% hits | AID 463165;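 active = B-score, a plate-corrected calcium signal, over three deviations above library mean, with baseline fluorescence within five deviations of library mean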;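 also: RGS4 expression induced by doxycycline in cells with stable M3 receptor; B-score is computed from the integrated fluorescence ratio over baseline after carbachol; higher B-score means a larger calcium signal and so more RGS4 inhibition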
Target sequence (P49798 whole entry, looked up): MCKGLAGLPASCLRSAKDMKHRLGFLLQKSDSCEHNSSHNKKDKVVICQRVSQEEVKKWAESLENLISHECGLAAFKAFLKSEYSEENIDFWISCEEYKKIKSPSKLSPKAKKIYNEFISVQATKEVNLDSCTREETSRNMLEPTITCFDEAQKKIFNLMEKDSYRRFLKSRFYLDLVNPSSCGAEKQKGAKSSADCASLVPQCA
MrgX1 ag: agonists of human MrgX1 receptor | Q96LB2 | MrgX1-HEK293 cells, Fluo-4 calcium fluorescence, agonist mode; stronger effect = higher value | B-score at 10 µM | 310,000 compounds, 0.44% hits;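 active = calcium response B-score plate-corrected fluorescence ratio at least 3 library SD, with starting fluorescence B-score inside 5 SD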
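Test system: HEK293 cells stably expressing human MrgX1 receptor; amount: 15,000 cells per well; doses: compound delivered in addition one of three; times: overnight plating before 1 h dye loading; detection: Fluo-4 NW calcium-flux fluorescence, kinetic read; read-out basis: B-scored fluorescence response ratio; controls: positive and negative controls per plate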
MrgX1 ag confirm: confirmation of human MrgX1 receptor agonists | shares compounds with MrgX1 ag | 600 compounds, 78% hits | MrgX1-HEK293, Fluo-4 calcium fluorescence, FDSS | activation, % at 10 µM | AID 602412;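 active = calcium signal rise, corrected for plate position, at least 3 library SD high, with starting brightness within 5 such deviations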
HEK293 Ca flux: MrgX1 antagonist counter-screen hit in parental HEK293 cells. shares compounds with MrgX1 antagonist. Fluo-4 calcium fluorescence, FDSS. fluorescence ratio F(max-min)/F0 at 10 µM. 4,000 compounds, 2% hits. AID 624111;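 active = duplicate-averaged calcium fluorescence ratio at least three times the standard deviation of buffer wells, a nonspecific response in parental cells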
HEK293 Ca counter: activity in parental HEK293 cells without MrgX1; shares compounds with MrgX1 antagonist; parental HEK293 calcium flux, Fluo-4 fluorescence ratio; stronger effect = higher value; fluorescence ratio F(max-min)/F0 at 10 µM; 4,000 compounds, 0.4% hits; AID 624114;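 active = calcium fluorescence ratio, averaged over duplicates, at least 3 SD of the buffer-well ratio, meaning a nonspecific response in receptor-free cells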;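 also: untransfected parental HEK293 lacking MrgX1 used as counterscreen for MrgX1 allosteric activators; fluorescence change taken during the second addition on a kinetic imager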
HEK293 Ca cntr2: counter-screen for MrgX1 activators: effect in parental HEK293 cells; 4,000 compounds, 8.7% hits; shares compounds with MrgX1 antagonist; AID 624115; Fluo-4 calcium fluorescence (FDSS); stronger effect = higher value; fluorescence ratio F(max-min)/F0 at 10 µM;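 active = calcium fluorescence ratio at least three times the spread of buffer wells, meaning a non-specific response in parental cells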
Active calls of the source: *; i = inactive; x = not tested or not shown.

SMILES	MrgX1 PAM	MrgX1 antagonist	RGS4 act	RGS4 inh	MrgX1 ag	MrgX1 ag confirm	HEK293 Ca flux	HEK293 Ca counter	HEK293 Ca cntr2
CS(=O)(=O)N(CC(=O)NCc1ccccc1Cl)c1cccc([N+](=O)[O-])c1	i	i	i	i	i	x	x	x	x
NC(=O)CN1C(=O)C(O)(CC(=O)/C=C\c2ccc3c(c2)OCO3)c2ccccc21 (stereo not given)	i	i	i	i	i	x	x	x	x
COc1ccccc1N(CC(=O)NC1CC2CCC1C2)S(=O)(=O)c1ccc(C)cc1 (stereo not given)	i	i	i	i	i	x	x	x	x
NC1=NC[C@@H](Cc2ccc(O)cc2)N1CCc1cccc(F)c1	i	i	i	i	31*	171%*	i	i	i
Cc1ccc(NC(=O)C2C3/C=C\CCCCC32)cc1 (stereo not given)	i	i	i	i	i	x	x	x	x
O=C(COc1ccc(CO)cc1)Nc1ccc(F)cc1	i	i	i	i	i	x	x	x	x
CC(C)OC(=O)CSc1nnc(-c2ccncc2)n1N	i	i	i	i	41*	i	i	i	i
Cc1ccc(N(CCC#N)C(=O)COC(=O)C2CCN(c3ccc(C(F)(F)F)cn3)CC2)cc1	i	i	i	i	i	x	x	x	x
Cc1ccc2cc(CN(CC3CCCO3)C(=O)c3cccs3)c(=O)[nH]c2c1 (stereo not given)	i	i	i	i	i	x	x	x	x
CCN(CCCc1ccccc1)CCCc1ccccc1	i	i	i	i	i	x	x	x	x
CC(=O)c1ccccc1NC(=O)CSc1nnc(Cc2csc(C)n2)o1	i	i	i	i	i	x	x	x	x
CN(C)CCOC1c2ccccc2CCc2ccc3ccccc3c21 (stereo not given)	i	i	i	i	57*	142%*	i	i	i
O=C(Nc1ccc(Br)c(C(F)(F)F)c1)c1ccccc1	i	i	i	i	i	x	x	x	x
COC(=O)C1(CC2CC(c3ccncc3)=NO2)CCN(C(=O)OC(C)(C)C)CC1 (stereo not given)	i	i	i	i	i	x	x	x	x
CC(C)C[C@H]1CN=C(Nc2ccccc2)N1CCc1ccc(F)cc1	i	i	x	x	120*	575%*	i	i	106*
N=C(N)SCCc1cccc(CCSC(=N)N)c1	i	i	i	i	40*	181%*	i	i	i
Cc1cccc2c1Sc1ccccc1CC2=O	i	i	i	i	33*	113%*	i	i	i
O=C(CN1C(=O)NC2(CCCC2)C1=O)Nc1ccccc1	i	i	i	i	i	x	x	x	x
CCOC(=O)CC(=O)CSc1nc(-c2cccnc2)ccc1C#N	i	i	i	i	37*	275%*	i	i	66*
COc1ccc(C(=O)NNC(=S)NC(=O)c2ccco2)cc1	i	i	i	i	84*	486%*	i	i	86*
CCOc1ccc(C(=O)Nc2ccc(C(=O)N3CCOCC3)cc2)c(OCC)c1	i	i	i	i	i	x	x	x	x
CCOc1ccccc1N(CC(=O)N1CCCCCC1)S(=O)(=O)c1ccc(C)cc1	i	i	i	i	34*	142%*	i	i	50*
Oc1ccccc1-c1nnc2n1CCCCC2	i	i	i	i	27*	i	i	i	i
CCC1c2ccc(C)n2CCN1C(=O)Nc1cc(Cl)ccc1OC (stereo not given)	i	i	i	i	33*	i	i	i	i
Cc1cc(NC(=O)COC(=O)C2CC(=O)N(c3cccc(Cl)c3)C2)no1 (stereo not given)	i	i	i	i	i	x	x	x	x
SMILES	MrgX1 PAM	MrgX1 antagonist	RGS4 act	RGS4 inh	MrgX1 ag	MrgX1 ag confirm	HEK293 Ca flux	HEK293 Ca counter	HEK293 Ca cntr2
N#Cc1cn(Cc2ccccc2)c2ccccc12	i	i	i	i	30*	161%*	i	i	i
COCCn1c(N)c(Sc2ccc(Cl)cc2)c(=O)[nH]c1=O	i	i	i	i	i	x	x	x	x
COc1ccc2c(c1)cc1n2CCN=C1N	i	i	i	i	31*	138%*	i	i	i
CCOc1ccc(CN(C(=O)c2ccccn2)c2ccc(OC)c(Cl)c2)cc1	i	i	i	i	i	x	x	x	x
CCCOc1cc(CC(=O)NCc2ccco2)ccc1OC	i	i	i	i	i	x	x	x	x
O=C(C1CCN(Cc2cccs2)CC1)N1CCN(Cc2ccc3c(c2)OCO3)CC1	i	i	i	i	i	x	x	x	x
CC(=O)Cc1nsc(NC(=O)c2oc(-c3ccccc3Cl)cc2C)n1	i	i	i	i	36*	112%*	i	i	i
CCN(CC)Cc1c(O)ccc2c(=O)c(-c3ccc(Cl)cc3)coc12	i	i	i	i	i	x	x	x	x
O=C(Nc1nnc(-c2ccccn2)o1)c1cccc(Br)c1	i	i	i	i	29*	111%*	i	i	i
C#CCOCCOCCOCCNc1nc(N2CCN(C(=O)CCCCCCCCCCNC(=O)Cn3cc(C[C@@H](C)O)nn3)CC2)nc(N2CCN(C(=O)CCCCCCCCCCNC(=O)[C@@H]([C@H](C)O)n3cc(C)nn3)CC2)n1	i	i	x	x	i	x	x	x	x
Cc1cc(N2CCCCC2)nc(N)n1	i	i	i	i	101*	520%*	i	i	123*
O=C(NNC(=S)NC(=O)c1ccco1)c1ccc(F)cc1	i	i	i	i	69*	201%*	i	i	47*
CCn1cc(/C=C/C(=O)Nc2c(C)nn(Cc3ccccc3)c2C)cn1	i	i	i	i	i	x	x	x	x
CCC(=O)N1CC2(CC(c3cccc(NC(=O)COc4ccc(Cl)cc4)c3)=NO2)C[C@@H]1C(N)=O (stereo not given in full)	x	x	i	i	x	x	x	x	x
O=C(CCc1ccccc1)NNC(=S)NC(=O)c1ccc(Cl)cc1	i	i	i	i	141*	696%*	i	i	126*
